# Published values of several laboratories.
# Each line is one published result; the experiments were not run side by side.
# Effect on: cell growth or viability
Compound,cell line,method,time,quantity,result
COc1ccc2c(c1)[nH]c1c(C)nccc12,BT-474,MTT,72 h,IC50,20200 nM
N.N.[Cl][Pt][Cl],M21,SRB,48 h,IC50,17000 nM
CC[C@H](C)[C@@H]([C@@H](CC(=O)N1CCC[C@H]1[C@H](OC)[C@@H](C)C(=O)N[C@H](C)[C@@H](O)c1ccccc1)OC)N(C)C(=O)[C@@H](NC(=O)[C@H](C(C)C)N(C)C(=O)CCc1cn(CCOCCOCCOCCOCC(=O)NCc2ccc(CN3C(=O)[C@H]4CC(=O)N[C@H](C(=O)O)CC(=O)NCC(=O)N[C@@H](CCCNC(=N)N)C(=O)NC[C@H]3C(=O)N4)cc2)nn1)C(C)C,M21,MTT,72 h,IC50,400 nM
N.N.[Cl][Pt][Cl],CCD 19Lu,,24 h,IC50,> 100000 nM
CC[C@@H]1C(=O)N(C)c2cnc(Nc3ccc(C(=O)NC4CCN(C)CC4)cc3OC)nc2N1C1CCCC1,MB002,,7 days,IC50,3.4 nM
CN[C@@H]1C[C@H]2O[C@@](C)([C@@H]1OC)n1c3ccccc3c3c4c(c5c6ccccc6n2c5c31)C(=O)NC4,KB 3-1,WST-1,5 days,Kb,4 nM
CC[C@H](Nc1nc(NCc2cnc(C)cc2C)c2ncn(C(C)C)c2n1)[C@@H](C)O,MB002,,7 days,IC50,277 nM
N.N.[Cl][Pt][Cl],B16-F10,MTT,,IC50,9380 nM
Cc1sc2c(c1C)C(c1ccc(Cl)cc1)=N[C@@H](CC(=O)Nc1ccc(O)cc1)c1nnc(C)n1-2,MB002,,7 days,IC50,12.6 nM
CC[C@H](C)[C@@H]([C@@H](CC(=O)N1CCC[C@H]1[C@H](OC)[C@@H](C)C(=O)N[C@H](C)[C@@H](O)c1ccccc1)OC)N(C)C(=O)[C@@H](NC(=O)[C@H](C(C)C)N(C)C(=O)OCc1ccc(NC(=O)[C@H](C)NC(=O)[C@@H](NC(=O)CCc2cn(CCOCCOCCOCCOCC(=O)NCc3ccc(CN4C(=O)[C@H]5CC(=O)N[C@H](C(=O)O)CC(=O)NCC(=O)N[C@@H](CCCNC(=N)N)C(=O)NC[C@H]4C(=O)N5)cc3)nn2)C(C)C)cc1)C(C)C,M21,MTT,72 h,IC50,6.94 nM
